# According to ChEMBL document CHEMBL5724801, “EUbOPEN Chemogenomics Library - Multiplex” (2024):
# “And” between values parts separate entries of the source, which are not always exact repeats. Equal entries are not always repeated.
# Tested on: U2OS
# Experiment: Multiplex assay against U2OS
# Assay type: toxicity, cell-based
# Details: human, 12 h, 1 µM, compound concentration 1 uM
# In short: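 Per cents of healthy-nucleus cells form the tubulin, mitochondrial-mass and membrane-permeability phenotype values. Live cells were stained at seeding with Hoechst33342, BioTracker Green Microtubule Cytoskeleton Dye, MitoTracker Red and Annexin V Alexa Fluor 680. After compound addition they were imaged on a CQ1 microscope at 37°C and 5% CO2, and CellPathfinder machine-learning gating split them into Hoechst high-intensity objects or normal cells, normal cells into healthy, pyknosed or fragmented nuclei, and pyknosed cells into mitotic or apoptotic.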
Compound,Population Apoptotic (%),Population Fragmented Nuclei (%),Population Healthy Nuclei (%),Population Hoechst High Intensity Objects (%),Population Membrane Permeable-Phenotype (%),Population Mitochondria Different-Phenotype (%),Population Mitotic Cells (%),Population Normal (%),Population Pyknosed Nuclei (%),Population Tubulin-Different-Phenotype (%)
CN1CCN2c3ncccc3Cc3ccccc3C2C1 (stereo not drawn) [MIRTAZAPINE],82% and 100%,21%,67% and 72%,1%,3% and 5%,1% and 6%,17% and 0%,99% and 98%,11% and 6%,2% and 3%
CCn1c(-c2nc3cc(C(=O)N4CCCC(N)C4)ccc3n2C)cc2ccccc21.Cl (stereo not drawn),,,67% and 77% and 89.25% and 83.07%,0% and 5%,4% [middle of 4 runs],,,99% and 94% and 100%,,2.36% [middle of 4 runs]
S=c1[nH]nc(-c2cccs2)n1-c1ccccc1,50% and 31.82%,2.88% and 1.49%,87.7% and 82.09%,0%,0% and 3.64%,0.3% and 2.73%,50% and 68.18%,100%,9.42% and 16.42%,0.3% and 0%
O=C1N=C(NCc2cccs2)S/C1=C\c1ccc2ncccc2c1,36.36% and 33.33%,2.87% and 8.81%,87.42% and 78.76%,0%,0.51% and 3.95%,,63.64% and 66.67%,100%,9.71% and 12.44%,1.01% and 1.97%

# Same assay, conditions: human, 12 h, 1 µM, compound concentration 1 uM
row,Compound,Total Cell Count
1,S=c1[nH]nc(-c2cccs2)n1-c1ccccc1,382 and 134
2,O=C1N=C(NCc2cccs2)S/C1=C\c1ccc2ncccc2c1,453 and 193

# Same assay, conditions: human, 12 h, 10 µM, compound concentration 10 uM
Compound,Population Apoptotic (%),Population Fragmented Nuclei (%),Population Healthy Nuclei (%),Population Hoechst High Intensity Objects (%),Population Membrane Permeable-Phenotype (%),Population Mitochondria Different-Phenotype (%),Population Mitotic Cells (%),Population Normal (%),Population Pyknosed Nuclei (%),Population Tubulin-Different-Phenotype (%)
CN1CCN2c3ncccc3Cc3ccccc3C2C1 (stereo not drawn) [MIRTAZAPINE],73% and 66%,19% and 13%,71% and 82%,3%,6% and 3%,5% and 4%,26% and 33%,96%,8% and 3%,6% and 0%
CCn1c(-c2nc3cc(C(=O)N4CCCC(N)C4)ccc3n2C)cc2ccccc21.Cl (stereo not drawn),48% [middle of 4 runs],,56% and 60% and 74.57% and 67.27%,2% and 1% and 0%,,,51% and 45% and 65.85% and 73.91%,97% and 98% and 100%,19% and 18% and 23.43% and 27.88%,27% and 48% and 33.72% and 25.23%
S=c1[nH]nc(-c2cccs2)n1-c1ccccc1,41.82% and 31.25%,1.86% and 4.61%,83.55% and 84.87%,0%,0.32% and 5.43%,0.32% and 5.43%,58.18% and 68.75%,100%,14.59% and 10.53%,0.63% and 0%
O=C1N=C(NCc2cccs2)S/C1=C\c1ccc2ncccc2c1,55% and 44%,1.99% and 5.59%,91.39% and 78.88%,0%,16.67% and 19.69%,,45% and 56%,100%,6.62% and 15.53%,18.48% and 14.96%

# Same assay, conditions: human, 12 h, 10 µM, compound concentration 10 uM
row,Compound,Total Cell Count
1,CCn1c(-c2nc3cc(C(=O)N4CCCC(N)C4)ccc3n2C)cc2ccccc21.Cl (stereo not drawn),277 [middle of 4 runs]
2,S=c1[nH]nc(-c2cccs2)n1-c1ccccc1,377 and 152
3,O=C1N=C(NCc2cccs2)S/C1=C\c1ccc2ncccc2c1,302 and 161

# Same assay, conditions: human, 24 h, 1 µM, compound concentration 1 uM
Compound,Population Apoptotic (%),Population Fragmented Nuclei (%),Population Healthy Nuclei (%),Population Hoechst High Intensity Objects (%),Population Membrane Permeable-Phenotype (%),Population Mitochondria Different-Phenotype (%),Population Mitotic Cells (%),Population Normal (%),Population Pyknosed Nuclei (%),Population Tubulin-Different-Phenotype (%)
CN1CCN2c3ncccc3Cc3ccccc3C2C1 (stereo not drawn) [MIRTAZAPINE],85% and 100%,15% and 26%,76% and 63%,2% and 3%,5% and 3%,3%,14% and 0%,97% and 96%,8% and 10%,2% and 4%
CCn1c(-c2nc3cc(C(=O)N4CCCC(N)C4)ccc3n2C)cc2ccccc21.Cl (stereo not drawn),66% [middle of 4 runs],,68% and 92.18% and 84.19%,1% and 3% and 0.17% and 0%,,,,98% and 96% and 99.83% and 100%,9% and 5% and 6.49% and 13.68%,
S=c1[nH]nc(-c2cccs2)n1-c1ccccc1,38.78% and 38.46%,1.97% and 1.6%,88.36% and 84.57%,0.2% and 0%,0.22% and 3.14%,0.22% and 3.14%,61.22% and 61.54%,99.8% and 100%,9.66% and 13.83%,0.89% and 0%
O=C1N=C(NCc2cccs2)S/C1=C\c1ccc2ncccc2c1,37.5% and 40.54%,1.66% and 6.39%,87.71% and 79.7%,0%,0.95% and 5.19%,0.19% and 9.91%,62.5% and 59.46%,100%,10.63% and 13.91%,0.38% and 1.42%

# Same assay, conditions: human, 24 h, 1 µM, compound concentration 1 uM
row,Compound,Total Cell Count
1,S=c1[nH]nc(-c2cccs2)n1-c1ccccc1,508 and 188
2,O=C1N=C(NCc2cccs2)S/C1=C\c1ccc2ncccc2c1,602 and 266

# Same assay, conditions: human, 24 h, 10 µM, compound concentration 10 uM
Compound,Population Apoptotic (%),Population Fragmented Nuclei (%),Population Healthy Nuclei (%),Population Hoechst High Intensity Objects (%),Population Membrane Permeable-Phenotype (%),Population Mitochondria Different-Phenotype (%),Population Mitotic Cells (%),Population Normal (%),Population Pyknosed Nuclei (%),Population Tubulin-Different-Phenotype (%)
CN1CCN2c3ncccc3Cc3ccccc3C2C1 (stereo not drawn) [MIRTAZAPINE],89% and 83%,18% and 9%,71% and 85%,2% and 0%,4% and 5%,2%,10% and 16%,97% and 99%,9% and 5%,0% and 5%
CCn1c(-c2nc3cc(C(=O)N4CCCC(N)C4)ccc3n2C)cc2ccccc21.Cl (stereo not drawn),62% and 73% and 40% and 53.33%,,54% and 64% and 74.61% and 71.91%,2% and 3% and 0%,,,46.67% [middle of 4 runs],97% and 96% and 100%,17% and 16% and 21.16% and 25.28%,15.62% [middle of 4 runs]
S=c1[nH]nc(-c2cccs2)n1-c1ccccc1,38.46% and 40%,2.57% and 1.6%,87.15% and 87.77%,0%,0.91% and 5.45%,0.23% and 3.03%,61.54% and 60%,100%,10.28% and 10.64%,0.91% and 1.21%
O=C1N=C(NCc2cccs2)S/C1=C\c1ccc2ncccc2c1,68.42%,4.38% and 8.12%,76.43% and 68.12%,0%,10.57% and 12.84%,,31.58%,100%,19.19% and 23.75%,13.66% and 9.17%

# Same assay, conditions: human, 24 h, 10 µM, compound concentration 10 uM
row,Compound,Total Cell Count
1,CN1CCN2c3ncccc3Cc3ccccc3C2C1 (stereo not drawn) [MIRTAZAPINE],314 and 108
2,S=c1[nH]nc(-c2cccs2)n1-c1ccccc1,506 and 188
3,O=C1N=C(NCc2cccs2)S/C1=C\c1ccc2ncccc2c1,297 and 160

# Same assay, conditions: human, 48 h, 1 µM, compound concentration 1 uM
Compound,Population Apoptotic (%),Population Fragmented Nuclei (%),Population Healthy Nuclei (%),Population Hoechst High Intensity Objects (%),Population Membrane Permeable-Phenotype (%),Population Mitochondria Different-Phenotype (%),Population Mitotic Cells (%),Population Normal (%),Population Pyknosed Nuclei (%),Population Tubulin-Different-Phenotype (%)
CN1CCN2c3ncccc3Cc3ccccc3C2C1 (stereo not drawn) [MIRTAZAPINE],83% and 92%,12% and 20%,76% and 68%,2% and 4%,4% and 8%,2% and 4%,16% and 7%,97% and 95%,10% and 11%,3% and 1%
CCn1c(-c2nc3cc(C(=O)N4CCCC(N)C4)ccc3n2C)cc2ccccc21.Cl (stereo not drawn),75% and 70% and 44% and 47.83%,,76% and 70% and 90.93% and 86.01%,2% and 4% and 0%,8% and 10% and 1.19% and 2.66%,3% and 9% and 0.33% and 7.4%,52.17% [middle of 4 runs],97% and 95% and 100%,6% and 7% and 7.4% and 11.7%,5% and 8% and 1.41% and 1.78%
S=c1[nH]nc(-c2cccs2)n1-c1ccccc1,48.15% and 60%,1.9% and 2.52%,90.4% and 84.91%,0.09% and 0%,0.84% and 0.74%,0% and 3.7%,51.85% and 40%,99.91% and 100%,7.7% and 12.58%,0.63% and 0%
O=C1N=C(NCc2cccs2)S/C1=C\c1ccc2ncccc2c1,47.06% and 45.1%,4.77% and 4%,86.23% and 84%,0.09% and 0%,0.92% and 1.96%,0.1% and 4.48%,52.94% and 54.9%,99.91% and 100%,9% and 12%,0.82% and 0.28%

# Same assay, conditions: human, 48 h, 1 µM, compound concentration 1 uM
row,Compound,Total Cell Count
1,O=C1N=C(NCc2cccs2)S/C1=C\c1ccc2ncccc2c1,1134 and 425

# Same assay, conditions: human, 48 h, 10 µM, compound concentration 10 uM
Compound,Population Apoptotic (%),Population Fragmented Nuclei (%),Population Healthy Nuclei (%),Population Hoechst High Intensity Objects (%),Population Membrane Permeable-Phenotype (%),Population Mitochondria Different-Phenotype (%),Population Mitotic Cells (%),Population Normal (%),Population Pyknosed Nuclei (%),Population Tubulin-Different-Phenotype (%)
CN1CCN2c3ncccc3Cc3ccccc3C2C1 (stereo not drawn) [MIRTAZAPINE],95% and 100%,15% and 12%,75% and 78%,2%,7% and 3%,4% and 3%,5% and 0%,97%,9%,5% and 3%
CCn1c(-c2nc3cc(C(=O)N4CCCC(N)C4)ccc3n2C)cc2ccccc21.Cl (stereo not drawn),78% and 77% and 57.94% and 60%,,53% and 64% and 76.68% and 73.28%,5% and 6% and 0% and 0.4%,,,40% [middle of 4 runs],94% and 93% and 100% and 99.6%,19% and 16% and 18.03% and 22.27%,14.92% [middle of 4 runs]
S=c1[nH]nc(-c2cccs2)n1-c1ccccc1,25.3% and 58.62%,3.4% and 3.18%,88.05% and 87.58%,0%,1.29% and 2.18%,0.12% and 3.27%,74.7% and 41.38%,100%,8.55% and 9.24%,0.94% and 0%
O=C1N=C(NCc2cccs2)S/C1=C\c1ccc2ncccc2c1,81.63% and 92.42%,10.65% and 9.25%,57.74% and 52.6%,0%,3.91% and 5.49%,,18.37% and 7.58%,100%,31.61% and 38.15%,

# Same assay, conditions: human, 48 h, 10 µM, compound concentration 10 uM
row,Compound,Total Cell Count
1,CN1CCN2c3ncccc3Cc3ccccc3C2C1 (stereo not drawn) [MIRTAZAPINE],435 and 170
2,O=C1N=C(NCc2cccs2)S/C1=C\c1ccc2ncccc2c1,310 and 173
